Experiment [1] concerns Mus musculus. The experiment in a line: Percent increase in life span of mice bearing L1210 ascites cells compared to control (in vivo). The format is functional. An outline of the steps:
(§1)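 BDF1 female mice (18-20 g), groups of six, implanted ip with 10^5 L1210 ascites cells. On day 1 (24 h later), a single ip injection of test agent at 200 mg/kg, alone or with cyclophosphamide at 100 mg/kg, as a solution or suspension in 5% Tween 80 in normal saline, pH 4. Acetals were heated at 80 °C for 2 h just before injection. Vehicle-only controls were run. Deaths were recorded daily. %ILS = (mean treated life span − mean control)/mean control × 100, with survivors capped at 30 days. Survival was scored as the percent of each group alive 50 days after day 1.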

The subject of experiment [2] is Mus musculus. Briefly: Percent animals surviving 50 days from day 1 (in vivo). It is filed as functional. In short, it runs like this:
as §1

As to `CCOC(CCP(=O)(OCC)OCC)OCC`, the ILC in experiment [1] came to 204%. The compound further registered a Cures in experiment [2] of 83%.
The matching figures for `CCOC(CCP(=O)(OCC)c1ccccc1)OCC` (stereo not given): 166% and 50%.
In experiment [1], `Cc1ncc(CO)c(C=O)c1O` [PYRIDOXAL] returned an ILC of 164%. In experiment [2], this compound showed a Cures of 33%.
The like results for `CCOP(=O)(CCC=O)c1ccccc1` (stereo not given) were, in that order, 175% and 83%.
The matching figures for `CCOP(=O)(CC=O)OCC`: 180% and 67%.
